Consider 16 compounds from ChEMBL document CHEMBL3632599, “2-((Benzimidazol-2-yl)thio)-1-arylethan-1-ones: Synthesis, crystal study and cancer stem cells CD133 targeting potential” (Eur J Med Chem, 2015).

For test [1], the system named is HT-29. Kind of test: Cytotoxicity against human HT-29 cells assessed as growth inhibition after 48 hrs by WST-1 assay. The note with it: HT-29, 48 h. In kind it is functional, cell-based. Summed up:
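HT-29 human colon cancer cells kept in RPMI 1640 with 10% FBS, penicillin, streptomycin and 2 mmol/L L-glutamine. Seeded at 0.4*10⁴/well, left overnight, then medium replaced with fresh medium holding the test concentrations for 48 h. WST-1 added, 4 h at 37 °C, formazan read at 450 nm. IC₅₀ taken relative to untreated controls; mean ± SD of three separate experiments.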
On the technique in general: Formazan colour is commonly taken as a measure of viable cells.

Test [2] deals with HT-29. Kind of test: Inhibition of cell surface expression of CD133 in human HT-29 cells at 10 uM by flow cytometric analysis relative to control. In kind it is functional. Summed up: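 HT-29 cells exposed to compound at 10 µM, then harvested, washed and stained with APC-conjugated anti-CD133 monoclonal antibody. Analysed by flow cytometry (BD LSR II), with debris and cell clusters excluded by forward- and side-scatter gating. Reported as % inhibition of […] relative to untreated cells; mean ± SD of three separate experiments.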

Molecules are shown by their SMILES. Activity calls are given as the source filed them. The rule behind the calls is not given here. Bounds are passed on as bounds.

`O=C(CSc1nc2ccccc2[nH]1)c1ccccc1`: the IC50 with HT-29 [1] worked out at 38.5 µM. The inhibition result in the test with HT-29 [2] is “inactive”. As to `COc1ccc(C(=O)CSc2nc3ccccc3[nH]2)cc1O`, the IC50 in the test on HT-29 [1] turned out to be 33 µM. The same compound returned an inhibition at 10 µM in the test with HT-29 [2] of 49.7%. On to `COc1ccccc1C(=O)CSc1nc2ccccc2[nH]1`, for which the IC50 with HT-29 [1] came out at 36.1 µM. Also, the inhibition at 10 µM in the test on HT-29 [2] came out at 34.9%. The corresponding values for `O=C(CSc1nc2ccccc2[nH]1)c1cccs1` are 23.9 µM and 55.6%. Regarding `O=C(CSc1nc2ccccc2[nH]1)c1ccc([N+](=O)[O-])cc1`, the IC50 with HT-29 [1] turned out to be 57 µM. In addition, the inhibition result with HT-29 [2] is “inactive”. `COc1ccc(C(=O)CSc2nc3ccccc3[nH]2)cc1`: the IC50 in the test on HT-29 [1] was 25.2 µM. In the test with HT-29 [2], this compound yielded an inhibition at 10 µM of 52.5%.

`O=C(CSc1nc2ccccc2[nH]1)c1ccc(Br)cc1`: in the test on HT-29 [1], the 50% inhibitory concentration (IC50) was determined as 43 µM. In addition, the inhibition result with HT-29 [2] was “inactive”. For `O=C(CSc1nc2ccccc2[nH]1)c1ccc(O)cc1` the same measures were 19.2 µM and “inactive”. Turning to `O=c1[nH]cc(F)c(=O)[nH]1` [FLUOROURACIL], the IC50 in the test with HT-29 [1] turned out to be 15.8 µM. On to `COc1ccc(C(=O)CSc2nc3ccccc3[nH]2)cc1OC`, for which the IC50 with HT-29 [1] worked out at 19.1 µM. In the test with HT-29 [2], this compound showed an inhibition at 10 µM of 52.6%. Consider `COc1ccc(C(=O)CSc2nc3ccccc3[nH]2)c(OC)c1OC`, for which, in the test with HT-29 [1], the IC50 was 18.8 µM. The compound further registered an inhibition at 10 µM in the test on HT-29 [2] of 50.1%. With `Cc1ccc(C(=O)CSc2nc3ccccc3[nH]2)cc1`, the IC50 in the test on HT-29 [1] came to 34.5 µM. Moreover, in the test on HT-29 [2], testing at 10 µM gave an inhibition of 40%.

For `O=C(CSc1nc2ccccc2[nH]1)c1ccc(F)cc1`, the IC50 in the test with HT-29 [1] stood at 78.7 µM. Further, in the test with HT-29 [2], the inhibition entry is “inactive”.

As to `O=C(CSc1nc2ccccc2[nH]1)c1ccco1`, in the test on HT-29 [1], the IC50 came out at 24.6 µM. The compound further returned an inhibition at 10 µM in the test with HT-29 [2] of 56.8%. For `O=C(CSc1nc2ccccc2[nH]1)c1ccc2c(c1)OCO2` the same measures were 36.8 µM and 51.2%. For `CCOc1ccc(C(=O)CSc2nc3ccccc3[nH]2)cc1` the same measures were over 100 µM and 55.1%.

What is called IC50 is the concentration needed to halve the response being measured. The inhibition is the percentage by which the read-out fell short of the control.
